Common to all, as to type: functional
A short description of experiment [1]: Antioxidant activity assessed as inhibition of Fe(3+)/ascorbate-induced lipid peroxidation in liposomes after 1 hr by TBARS assay. In short, it runs like this: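 Lecithin liposomes were sonicated in 10 mmol/L phosphate buffer, pH 7.4. Final mix: 3.08 mg liposome/mL, 123.2 µmol FeCl3, 123.2 µmol ascorbic acid, test compound 0.025–0.4 mM. Incubated 1 h at 37 °C. MDA measured by TBA reaction; n-butanol layer read at 532 nm against a lecithin-free blank. EC50 is the concentration reducing TBARS to 50% of control.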

Experiment [2] can be described thus: Antioxidant activity assessed as trolox equivalent of ABTS free radical scavenging activity after 6 mins by […]. The gist of the method: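 ABTS radical cation solution was added to compounds (0.2–6.25 mM). Decrease in absorbance at 734 nm was read exactly 6 min after mixing, with ethanol blanks. A Trolox standard curve (final 0–20 µM in ethanol) gives TEAC, the mM Trolox equivalent to 1 mM compound. Run in triplicate.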

In experiment [3] the test system is Radical scavenging activity. Briefly: Antioxidant activity assessed as DPPH radical scavenging activity after 30 mins by spectrophotometry. The gist of the method: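 Test compounds (0.2–6.25 mM) dissolved in DMSO, added to 6×10^-5 M methanolic DPPH. Mixture held 30 min at room temperature in the dark, then absorbance read at 517 nm against methanol. Scavenging % = [1 − A_sample/A_control] × 100, with a negative control lacking sample. Triplicates averaged; EC50 taken from dose–response.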

A short description of experiment [4]: Antioxidant activity assessed as reduction of […]/ferricyanide complex after 20 mins by spectrophotometry. The gist of the method: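 Compounds (1.6–6.25 mM) mixed with 0.2 M phosphate buffer, pH 6.6, and 1% potassium ferricyanide, 20 min at 50 °C. Stopped with 1% TCA and centrifuged at 2790 g for 10 min. Supernatant plus water and 0.1% FeCl3 read at 700 nm. EC50 is the concentration giving absorbance 0.5. Mean ± SD of triplicates.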

Another experiment has as its system U-251. Briefly: Growth inhibition in human U251 cells assessed as viable cells at 10 uM after 48 hrs by sulforhodamine B assay. To be noted: U-251, 48 h, read-out: Activity. In short, it runs like this:
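NCI 60-line screen, single dose 10^-5 M, 48 h continuous exposure. Cells grown in RPMI 1640 with 5% FBS and 2 mM L-glutamine, plated at 5000–40,000 cells/well and preincubated 24 h at 37 °C, 5% CO2. Drug stocks in DMSO. Endpoint: TCA fixation, SRB staining, absorbance at 515 nm. Growth % relative to untreated controls and time-zero plates.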
(The SRB assay estimates cell density from bound dye.)

A further experiment relates to SF-539. Kind of experiment: Growth inhibition in human SF539 cells assessed as viable cells at 10 uM after 48 hrs by sulforhodamine B assay. The note with it: SF-539, 48 h, read-out: Activity.
The subject of a further experiment is SF-268. Briefly: Growth inhibition in human SF268 cells assessed as viable cells at 10 uM after 48 hrs by sulforhodamine B assay. To be noted: SF-268, 48 h, read-out: Activity.
The next experiment concerns SNB-19. Kind of experiment: Growth inhibition in human SNB19 cells assessed as viable cells at 10 uM after 48 hrs by sulforhodamine B assay. The note with it: SNB-19, 48 h, read-out: Activity.
The test system of another experiment is SNB-75. Briefly: Growth inhibition in human SNB75 cells assessed as viable cells at 10 uM after 48 hrs by sulforhodamine B assay. To be noted: SNB-75, 48 h, read-out: Activity.

For 5 compounds, EC50 and viability results are on record in ChEMBL document CHEMBL1154871, “Synthesis of new spiroindolinones incorporating a benzothiazole moiety as antioxidant agents” (Eur J Med Chem, 2010).

One may read the EC50 as the concentration needed to bring the measured effect to its halfway point.

Regarding `CN1C(=O)C2(Nc3ccccc3S2)c2cc(Br)ccc21` (stereo not given), the EC50 in experiment [1] was found to be 34 µM; in experiment [2], 1040 µM; in experiment [3], 1010 µM; in [4] it was 4220 µM.
For `CN1C(=O)C2(Nc3ccccc3S2)c2cc(Cl)ccc21` (stereo not given), in that order: 75 µM, 1140 µM, 1240 µM and 4020 µM.
Consider `O=C1Nc2ccc([N+](=O)[O-])cc2C12Nc1ccccc1S2` (stereo not given), for which the EC50 in [1] was 87 µM; in [2] it was 1630 µM; in experiment [3], 1300 µM; in experiment [4] it was 800 µM.
Turning to `O=C1Nc2ccc(Cl)cc2C12Nc1ccccc1S2` (stereo not given), the viability at 10 µM in the experiment with U-251 came to 98.5%; with SF-539, 97.4%; in the experiment on SF-268 it was 83.2%; in the experiment on SNB-19, 107%; in the experiment on SNB-75, 55.8%. Moreover, the EC50 in [1] was 49 µM; in experiment [2] it was 1030 µM; in [3], 1780 µM; in experiment [4], 510 µM.
`Cc1ccc2c(c1)C1(Nc3ccccc3S1)C(=O)N2` (stereo not given): the EC50 in experiment [1] is 41 µM; in [2], 1020 µM; in [3], 1300 µM; in [4], 1360 µM.
